Measured values published in ChEMBL document CHEMBL5154683, “A 5-FU Precursor Designed to Evade Anabolic and Catabolic Drug Pathways and Activated by Pd Chemistry In Vitro and In Vivo” (J Med Chem, 2022).

Key:
[1] = Mean residence time in male Wistar Han rat at 10 mg/kg, po administered as single dose measured upto 24 hrs; assay type: ADME, organism-based; details: in vivo
Outline: (§1)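 Male jugular-vein-cannulated Wistar Han rats, 263–319 g, single dose. IV: 1 mg/kg as 2 mL/kg of 0.5 mg/mL in 5% DMSO/95% HPCD (20% w/v), not fasted. PO: 10 mg/kg as 5 mL/kg of 2 mg/mL suspension in 5% DMSO/95% tween 80/HPCD vehicle, fasted overnight. Serial cannula blood sampling 0.083/0.25–24 h (n = 3/route); parent quantified by QToF against calibration curve.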

[2] = Prodrug conversion in PBS buffer assessed as mono-depropargylated intermediate formation by measuring retention time at 100 uM in presence of Pd-resin measured upto 1 hr by UPLC analysis; assay type: ADME
Outline: (§2)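 Prodrug (100 μM in PBS, pH 7.4) shaken at 1200 rpm, 37 °C with 1 mg/mL Pd resins (30 μm). Sampled at 10, 20, 40 min, 1, 3, 6, 24 and 48 h; analyzed by reverse-phase UPLC (C18, 60 °C, UV 254 nm), products identified by retention time against authentic standards.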

[3] = Prodrug conversion in PBS buffer assessed as 5-Fluorouracil formation by measuring retention time at 100 uM in presence of Pd-resin measured upto 1 hr by UPLC analysis; assay type: ADME; outline: as §2
[4] = tested on: HCT-116; assay: Antiproliferative activity against human HCT-116 cells assessed as reduction in cell viability at 100 uM incubated for 5 days in presence of Pd-resins at 0.8 mg/ml by PrestoBlue dye based assay relative to control; assay type: functional; details: time 5 day
Outline: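 HCT116 seeded at 750 cells/well and grown 48 h. Medium then replaced with fresh medium with or without Pd resins (20–160 μg per well; 0.2–1.4 mg/mL). Compound added as 5 μL of a 2 mM stock in 2% DMSO/medium, incubated 5 d. PrestoBlue fluorescence read; values normalised to untreated cells within each resin dilution.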

[5] = Oral bioavailability in Wistar Han rat at 10 mg/kg administered as single dose measured upto 24 hrs; assay type: ADME, organism-based; details: in vivo; outline: as §1
[6] = Apparent permeability across basolateral to apical side in human Caco-2 cells at 10 uM measured after 120 mins by LC-MS/MS analysis; assay type: ADME, cell-based
Outline: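 Caco-2 cells (P40-60) seeded at 1 × 10⁵ cells/cm² on Transwells, used on day 20; rinsed and equilibrated 40 min in HBSS pH 7.4. Compound at 10 μM in HBSS, 1% v/v DMSO, added apically (A–B) or basolaterally (B–A); 120 min at 37 °C, 5% CO₂. Lucifer yellow monitored monolayer integrity; LC-MS/MS with eight-point calibration; recovery from C₀ and both compartments.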

[7] = AUC (0 to t) in male Wistar Han rat at 1 mg/kg, iv administered as single dose measured upto 24 hrs; assay type: ADME, organism-based; set-up: dose 1 mg/kg, time < 24 hrs, route iv; details: in vivo; outline: as §1
[8] = tested on: HCT-116; assay: Antiproliferative activity against human HCT-116 cells assessed as reduction in cell viability measured after 5 days by PrestoBlue reagent based assay; assay type: functional; details: HCT-116, 120 h
Outline: (§3)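 Cells in 10% FBS, 2 mM L-glutamine media at 37 °C, 5% CO₂ (HCT116 in McCoy's 5A, BxPC-3 in RPMI). Seeded at 3000 (HCT116) or 2500 (BxPC-3) cells/well and grown 48 h. Medium then replaced with drug-containing medium, 0.1% DMSO, for 5 d. PrestoBlue 10% v/v added for 1 h, fluorescence read ex 540/em 590 nm. Normalised to DMSO-only wells; sigmoidal variable-slope fit; n = 3.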

[9] = Mean residence time in male Wistar Han rat at 1 mg/kg, iv administered as single dose measured upto 24 hrs; assay type: ADME, organism-based; details: in vivo; outline: as §1
[10] = Toxicity in female Wistar Han rat assessed as abnormal morphological changes in organs at 1000 mg/kg, po administered as single dose measured after 15 days; assay type: organism-based; details: in vivo, 360 h, time 15 day
Outline: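 Single oral dose of 1000 mg/kg in 10 mL/kg to male and female rats (n = 6), then 14 days of observation. Mortality and morbidity checked twice daily, with clinical observations and functional/neurobehavioral tests. Body weight recorded d1, d2, d5, d8, d11 and d14. Gross necropsy on d15.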

[11] = Plasma protein binding in human at 5 uM; assay type: ADME, cell-free; details: read-out: PPB (converted)
Outline: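 Binding of compound at 5 μM measured in rat and human plasma, with compound recovery determined; n = 3.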

[12] = AUC (0 to infinity) in female Wistar Han rat at 1000 mg/kg, po administered as single dose measured upto 24 hrs; assay type: ADME, organism-based; set-up: time < 24 hrs, dose 1000 mg/kg, route po; details: in vivo
Outline: (§4)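 Single oral dose 1000 mg/kg in male and female rats, dosing volume 10 mL/kg (n = 6); animals observed 14 days with clinical checks, functional/neurobehavioral tests and body weight, necropsy on d15; exposure parameters from the toxicokinetic arm of this study.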

[13] = Toxicity in female Wistar Han rat assessed as mortality at 1000 mg/kg, po administered as single dose measured over 14 days; assay type: organism-based; details: in vivo, 336 h, time > 14 day
Outline: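 Single oral dose of 1000 mg/kg at 10 mL/kg to male and female rats (n = 6), then 14 d observation. Morbidity and mortality checked twice daily. Clinical signs recorded predose, twice on dosing day, then daily. FOB on d1, d7 or d14. Body weight on d1, 2, 5, 8, 11 and 14. Gross necropsy on d15.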

[14] = Metabolic stability in human hepatocytes assessed as intrinsic clearance at 1 uM measured per 10^6 cells by LC-MS/MS analysis; assay type: ADME, cell-based, Hepatocyte; details: read-out: CLH
Outline: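 Suspended hepatocytes (0.5 × 10⁶ cells/mL) in Williams E medium with 2 mM L-glutamine and 25 mM HEPES at 37 °C, compound added with 0.25% v/v DMSO after preincubation; aliquots quenched into methanol with internal standard at time points, centrifuged, supernatant analyzed by LC-MS/MS; two control compounds included.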

[15] = tested on: BXPC-3; assay: Antiproliferative activity against human BxPC-3 cells assessed as reduction in cell viability measured after 5 days by PrestoBlue reagent based assay; assay type: functional; details: BXPC-3, 120 h; outline: as §3
[16] = Drug distribution in brain of BALB/c mouse xenografted with human HCT-116 cells at 75 to 150 mg/kg, po administered for 7 days; assay type: ADME, organism-based; details: in vivo, 168 h, dose 75-150 mg/kg, time 7 day
[17] = AUC (0 to infinity) in male Wistar Han rat at 1 mg/kg, iv administered as single dose measured upto 24 hrs; assay type: ADME, organism-based; set-up: time < 24 hrs, dose 1 mg/kg, route iv; details: in vivo; outline: as §1
[18] = Tmax in female Wistar Han rat at 1000 mg/kg, po administered as single dose measured upto 24 hrs; assay type: ADME, organism-based; details: in vivo; outline: as §4
[19] = Drug metabolism in BALB/c mouse bearing HCT-116 tumor assessed as release of 5-FU in plasma at 75 to 150 mg/kg, po administered for 7 days; assay type: ADME, organism-based; details: in vivo, 168 h, dose 75-150 mg/kg, time 7 day
Outline: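 Same HCT116-bearing BALB/c nude mice with intratumoral Pd resins and 7-day oral dosing at 75 or 150 mg/kg; blood collected by microsampling on day 7, 2 h after administration, plasma frozen at –20 °C for analysis.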

[20] = Cmax in male Wistar Han rat at 1000 mg/kg, po administered as single dose measured upto 24 hrs; assay type: ADME, organism-based; set-up: time < 24 hrs, dose 1000 mg/kg, route po; details: in vivo; outline: as §4

For C#CCOc1ncc(F)c(OCC#C)n1, the MRT [1] was 1.86 h, the Retention_time [2] was 0.98 min and the Retention_time [3] was 0.78 min. It also gave an Activity [4] of 7%, an F [5] of 187% and a Papp B→A at 2 h, 10 µM [6] of 38.8 ×10⁻⁶ cm/s. For the same molecule, the AUC(0-t) at 24 h [7] was 0.324 µg·h/mL, the EC50 [8] was > 100 µM and the MRT [9] was 0.569 h. For the same molecule, the Activity [10] was “Non-Toxic”, the fraction unbound at 5 µM [11] was 0.142 and the AUC(0-inf) [12] was 1470 µg·h/mL. For the same molecule, the Activity [13] was “Non-Toxic”, the hepatocyte CLint at 1 µM [14] was 4.51 µL/min/1e6 cells and the EC50 [15] was > 100 µM. For the same molecule, the Drug uptake [16] was “Active”, the AUC(0-inf) [17] was 0.33 µg·h/mL and the Tmax [18] was 4 h. The Drug metabolism [19] was “Metabolite_Detected” and the Cmax [20] was 84.7 µg/mL.
